Measured values published in ChEMBL document CHEMBL1154145, “Inhibitory effect of macabarterin, a polyoxygenated ellagitannin from Macaranga barteri, on human neutrophil respiratory burst activity” (J Nat Prod, 2008).
Converted amounts (≈) assume the structure as drawn.

Legend:
[1] = Antiinflammatory activity in human neutrophils assessed as respiratory burst inhibition at 1000 ug/ml by WST-1 assay; format: functional; conditions: Neutrophil
Method in brief: (§1)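 Neutrophils came from heparinized blood of healthy volunteers, diluted with modified Hank's solution (MHS, pH 7.4), left 20 min at RT, then Ficoll-separated (>97% trypan-blue viable). 1.0 × 10^4 cells/mL in MHS with 250 µM WST-1 and compound were equilibrated at 37 °C. Opsonized zymosan A (15 mg/mL, pooled human serum) was added to start the reaction. A450 was read. Inhibition was calculated against a DMSO blank from five replicates.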

[2] = Antiinflammatory activity in human neutrophils assessed inhibition of superoxide anions production; format: functional, cell-based; conditions: Neutrophil; method in brief: as §1

SMILES | inhibition at 1000 µg/mL [1] [%] | IC50 [2] [µg/mL]
COc1c(O)cc2c(=O)oc3c(O)c(O)cc4c(=O)oc1c2c34 | 13.7 | 
COc1c(O[C@@H]2OC[C@@H](O)[C@H](O)[C@H]2O)cc2c(=O)oc3c(O)c(O)cc4c(=O)oc1c2c34 | 29.1 | 
COc1cc2ccc(=O)oc2cc1O [SCOPOLETIN] | 31.2 | 
COc1ccc2c(c1)c(CC(=O)O)c(C)n2C(=O)c1ccc(Cl)cc1 [INDOMETHACIN] | 58.8 | 758 (≈ 2120 µM)
O=c1oc2c(O)c(O)cc3c(=O)oc4c(O)c(O)cc1c4c23 [ELLAGIC ACID] | 27.1 | 
O=C(O)c1cc(O)c(O)c(O)c1 [GALLIC ACID] | 42.9 | 
CC(=O)Oc1ccccc1C(=O)O [ASPIRIN] | 70.5 | 279 (≈ 1550 µM)
O=C(O[C@@H]1O[C@@H]2COC(=O)c3cc(O)c(O)c(O)c3-c3c(cc(O)c(O)c3O)C(=O)O[C@@H]3[C@H]1OC(=O)c1cc(O)c(O)c4c1C1C5(C[C@]6(O)OC[C@@H](O)[C@@H]6C[C@@H]5C(O)(O)C(O)(O)[C@]1(O)O4)C(=O)O[C@@H]32)c1cc(O)c(O)c(O)c1 (stereo partly specified) [MACABARTERIN] | 73.2 | 821 (≈ 746 µM)
